Results published in ChEMBL document CHEMBL1240469, “In vitro and in vivo studies on stilbene analogs as potential treatment agents for colon cancer” (Eur J Med Chem, 2010).
pIC50: −log10 of the molar value. Active and inactive are the calls of the source. The calls are words filed in the database; no cut-off is given here.

Legend:
Serum = experiment: Drug level in SCID mouse serum at 10 mg/kg, ip by GC-MS analysis; type: ADME, organism-based; design: dose 10 mg/kg, route intraperitoneal; conditions: in vivo
Method in brief: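 Blood taken at autopsy from xenografted SCID mice after 3 weeks of daily i.p. dosing at 10 mg/kg. Serum (50 μL) was incubated with 1 M sodium acetate pH 5 for 60 min at 37 °C, extracted 3× with ethyl acetate, dried and redissolved. Analysed by GC-MS on a DB-5 column, with quantification against external-standard calibration curves at m/z 255, 298 or 270. Values given as mean ± std.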

Mus musculus = experiment: Toxicity in SCID mouse assessed as effect on body weight at 10 mg/kg, ip qd for 3 weeks (reference value: 20.4 +/- 0.4 g); type: organism-based; design: dose 10 mg/kg, route intraperitoneal; conditions: in vivo, 504 h
HT-29 [1] = experiment: Cytotoxicity against human HT-29 cells after 3 days by [3H]thymidine incorporation assay; type: functional, cell-based
Method in brief: (§1)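 Cells kept in DMEM with 10% FBS at 37 °C, 5% CO2, then plated at 20,000 cells/well. Exposed to a range of concentrations for 3 days at 37 °C, final DMSO 0.1% or less, with DMSO controls. IC50 reported.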

Caco-2 = experiment: Cytotoxicity against human Caco-2 cells after 3 days by [3H]thymidine incorporation assay; type: functional, cell-based; method in brief: as §1
HT-29 [2] = experiment: Antitumor activity against human HT-29 cells xenografted in SCID mouse assessed as reduction tumor volume at 10 mg/kg, ip qd for 3 weeks (reference value: 1087 +/- 138.9 mm'3); type: functional; conditions: route intraperitoneal
HT-29 [3] = experiment: Antitumor activity against human HT-29 cells xenografted in SCID mouse assessed as reduction tumor weight at 10 mg/kg, ip qd for 3 weeks (reference value: 0.72 +/- 0.1 g); type: functional; conditions: route intraperitoneal
HT-29 [4] = experiment: Reduction of proliferating cell nuclear antigen level in human HT-29 cells by immunohistochemistry analysis; type: functional, cell-based
Method in brief: (§2)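 Paraffin sections of xenograft tumors, 4 μm thick, incubated overnight with anti-PCNA (1:1000) or anti-p27 (1:50), then biotinylated secondary, avidin-biotin peroxidase and diaminobenzidine, with hematoxylin counterstain. Five random fields per slide were imaged at 400×. PCNA was reported as labeling index (positive cells/total ×100, averaged per tumor); p27 as integrated optical density averaged per tumor and per group; ± SE.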

HT-29 [5] = experiment: Induction of apoptosis in human HT-29 cells assessed as caspase3 activity; type: functional, cell-based
HT-29 [6] = experiment: Reduction of proliferating cell nuclear antigen level in human HT-29 cells by Western blotting; type: functional, cell-based
Method in brief: (§3)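 Xenograft tumors from treated SCID mice were homogenized in lysis buffer and pooled by group. Primary antibodies (PCNA or p27) were applied overnight at 4 °C, followed by HRP secondary for 1 h. Bands detected by chemiluminescence, with β-actin as loading control.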

HT-29 [7] = experiment: Up-regulation of p27 expression level in human HT-29 cells by Western blotting; type: functional, cell-based; method in brief: as §3
HT-29 [8] = experiment: Induction of apoptosis in human HT-29 cells assessed as PARP cleavage; type: functional, cell-based
HT-29 [9] = experiment: Up-regulation of p27 expression level in human HT-29 cells by immunohistochemistry analysis; type: functional, cell-based; method in brief: as §2

Row | Compound | Drug uptake (Serum) [ng/mL] | pIC50 (HT-29 [1]) | pIC50 (Caco-2) | other results
1 | COC(=O)c1ccc(/C=C/c2cc(OC)cc(OC)c2)cc1 | 54.6 |  |  | 
2 | COc1ccc(/C=C\c2cc(OC)cc(OC)c2)cc1 [8Z-3,4',5-TRIMETHOXYSTILBENE] | 15.5 | 7.40 | 7.10 | Activity (Mus musculus): 19.8 g; Activity (HT-29 [2]): 1023.6 mm3; Activity (HT-29 [3]): 0.61 g
3 | COc1cc(/C=C\c2ccc(N)cc2)cc(OC)c1 | 109.1 |  |  | 
4 | COc1cc(/C=C\c2ccc(F)cc2)cc(OC)c1 |  | < 5.00 | < 5.00 | 
5 | COc1cc(O)cc(/C=C/c2ccc(O)cc2)c1 |  | 4.47 | 4.72 | 
6 | COc1ccc(/C=C\c2cc(O)cc(O)c2)cc1 |  | < 4.52 | < 4.52 | 
7 | COC(=O)c1ccc(/C=C\c2cc(OC)cc(OC)c2)cc1 | 18.8 |  |  | 
8 | COc1cc(/C=C/c2ccc(O)cc2)cc(OC)c1 [PTEROSTILBENE] |  | 4.62 | 4.84 | 
9 | COc1cc(/C=C/c2ccc(F)cc2)cc(OC)c1 |  | < 5.00 | < 5.00 | 
10 | COc1cc(/C=C/c2ccc(N)cc2)cc(OC)c1 | 99 |  |  | 
11 | COc1cc(/C=C/c2ccc(OC3OC(CO)C(O)C(O)C3O)cc2)cc(OC)c1 (stereo not drawn) |  | < 5.00 | < 5.00 | 
12 | COc1ccc(/C=C/c2cc(OC)cc(OC)c2)cc1 [TRISMETHOXYRESVERATROL] | 69.9 | 4.79 | 4.92 | Activity (HT-29 [4]): Active; Activity (Mus musculus): 19.5 g; Activity (HT-29 [5]): inactive; Activity (HT-29 [6]): Active; Activity (HT-29 [7]): Active; Activity (HT-29 [8]): inactive; Activity (HT-29 [2]): 590.3 mm3; Activity (HT-29 [9]): Active; Activity (HT-29 [3]): 0.57 g
13 | COc1cc(/C=C/c2ccc(S)cc2)cc(OC)c1 |  | < 5.00 | < 5.00 | 
14 | COc1ccc(/C=C/c2cc(O)cc(O)c2)cc1 [RESVERATROL 4'-METHYL ETHER] |  | 4.61 | < 4.52 | 
